From ChEMBL document CHEMBL2331482, “Synthesis of some new 2-(3-pyridyl)-4,5-disubstituted thiazoles as potent antimicrobial agents” (2013) come the findings set out here.

Common to all, as to format: functional
For one experiment, the system named is Aspergillus clavatus. In words: Antifungal activity against Aspergillus clavatus RCMB 02593 assessed as growth inhibition after 48 hrs by twofold serial dilution method. The conditions noted are these: RCMB 02593, 48 h. The essentials:
(§1)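 Fungi were tested by microdilution in Sabouraud liquid medium. Only compounds with disc-diffusion zones >10 mm went on to this test. DMF stocks (1000 µg/mL) were serially diluted twofold to 500–0.007 µg/mL. Sealed plates were held 48 h at 25 °C in a humid chamber. MIC was the lowest concentration without visible turbidity. DMF and uninoculated-medium controls ran in parallel.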

A further experiment has as its system Klebsiella pneumoniae. In words: Antibacterial activity against Klebsiella pneumoniae RCMB 010093 assessed as growth inhibition after 24 hrs by twofold serial dilution method. Summed up:
(§2)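 Broth microdilution in Müller–Hinton broth, 96-well plates. Only compounds giving disc-diffusion zones >10 mm were tested. DMF stocks (1000 µg/mL) were diluted twofold to a final 500–0.007 µg/mL, with about 10^6 CFU/mL bacteria. Sealed plates ran 24 h at 37 °C in a humid chamber. MIC was the lowest concentration with no visible turbidity. DMF and uninoculated-medium controls were included.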

In another experiment the test system is Candida albicans. In words: Antifungal activity against Candida albicans RCMB 05035 assessed as growth inhibition after 48 hrs by twofold serial dilution method. The essentials: as §1
Another experiment relates to Proteus vulgaris. In words: Antibacterial activity against Proteus vulgaris RCMB 010085 assessed as growth inhibition after 24 hrs by twofold serial dilution method. The essentials: as §2
For the next experiment, the system named is Staphylococcus aureus. Put plainly: Antibacterial activity against Staphylococcus aureus RCMB 010027 assessed as growth inhibition after 24 hrs by twofold serial dilution method. The conditions noted are these: RCMB 010027, 24 h. The essentials: as §2
In another experiment the test system is Bacillus subtilis. Put plainly: Antibacterial activity against Bacillus subtilis RCMB 010063 assessed as growth inhibition after 24 hrs by twofold serial dilution method. The conditions noted are these: RCMB 010063, 24 h. Summed up:
as §2

A further experiment concerns Shigella flexneri. Put plainly: Antibacterial activity against Shigella flexneri RCMB 0100542 assessed as growth inhibition after 24 hrs by twofold serial dilution method. The essentials: as §2
For the next experiment, the system named is Streptococcus pyogenes. In words: Antibacterial activity against Streptococcus pyogenes RCMB 010015 assessed as growth inhibition after 24 hrs by twofold serial dilution method. The essentials: as §2
The subject of another experiment is Neisseria gonorrhoeae. In words: Antibacterial activity against Neisseria gonorrhoeae RCMB 010076 assessed as growth inhibition after 24 hrs by twofold serial dilution method. Summed up:
as §2

Another experiment concerns Aspergillus fumigatus. Put plainly: Antifungal activity against Aspergillus fumigatus RCMB 02564 assessed as growth inhibition after 48 hrs by twofold serial dilution method. The conditions noted are these: RCMB 02564, 48 h. The essentials: as §1
Experiment [1] relates to Staphylococcus epidermidis. Put plainly: Antibacterial activity against Staphylococcus epidermidis RCMB 010024 assessed as growth inhibition after 24 hrs by twofold serial dilution method. The conditions noted are these: RCMB 010024, 24 h. The essentials:
as §2

The next experiment relates to Pseudomonas aeruginosa. Put plainly: Antibacterial activity against Pseudomonas aeruginosa RCMB 010043 assessed as growth inhibition after 24 hrs by twofold serial dilution method. Summed up:
as §2

In the next experiment the test system is Talaromyces marneffei. Put plainly: Antifungal activity against Penicillium marneffei RCMB 01267 assessed as growth inhibition after 48 hrs by twofold serial dilution method. The conditions noted are these: RCMB 01267, 48 h. The essentials: as §1
The subject of another experiment is Enterococcus faecalis. In words: Antibacterial activity against Enterococcus faecalis RCMB 010068 assessed as growth inhibition after 24 hrs by twofold serial dilution method. The conditions noted are these: RCMB 010068, 24 h. Summed up: as §2
In the next experiment the test system is Geotrichum candidum. In words: Antifungal activity against Geotricum candidum RCMB 05096 assessed as growth inhibition after 48 hrs by twofold serial dilution method. The conditions noted are these: RCMB 05096, 48 h. Summed up:
as §1

≈ marks a conversion by molar mass, not a printed value. Calls of active or inactive are those of the source. No cut-off for these calls is given here.

For orientation: MIC means the lowest concentration found to suppress growth. For `Cc1nc(-c2cccnc2)sc1C(=O)/C=C/c1ccccc1[N+](=O)[O-]`, the minimum inhibitory concentration (MIC) with Aspergillus clavatus was found to be 31.2 µg/mL (≈ 88.9 µM); in the experiment on Klebsiella pneumoniae (RCMB 010093, 24 h), 0.97 µg/mL (≈ 2.76 µM); in the experiment on Candida albicans (RCMB 05035, 48 h) it was 31.2 µg/mL (≈ 88.9 µM); in the experiment with Proteus vulgaris (RCMB 010085, 24 h), 7.81 µg/mL (≈ 22.2 µM); in the experiment on Staphylococcus aureus it was 3.9 µg/mL (≈ 11.1 µM); with Bacillus subtilis, 0.97 µg/mL (≈ 2.76 µM). For the same molecule, the MIC in the experiment on Shigella flexneri (RCMB 0100542, 24 h) came out at 7.81 µg/mL (≈ 22.2 µM); in the experiment on Streptococcus pyogenes (RCMB 010015, 24 h), 62.5 µg/mL (≈ 178 µM); with Neisseria gonorrhoeae (RCMB 010076, 24 h) it was 125 µg/mL (≈ 356 µM); in the experiment with Aspergillus fumigatus, 7.81 µg/mL (≈ 22.2 µM); in [1], 0.97 µg/mL (≈ 2.76 µM); in the experiment on Pseudomonas aeruginosa (RCMB 010043, 24 h) it was 125 µg/mL (≈ 356 µM). The MIC with Talaromyces marneffei came to 15.8 µg/mL (≈ 45.1 µM); in the experiment on Enterococcus faecalis, 62.5 µg/mL (≈ 178 µM); with Geotrichum candidum, 7.81 µg/mL (≈ 22.2 µM).
Consider `CC1(C)S[C@@H]2[C@H](NC(=O)[C@H](N)c3ccccc3)C(=O)N2[C@H]1C(=O)O` [AMPICILLIN], for which the minimal inhibitory concentration (MIC) is 0.06 µg/mL (≈ 0.172 µM) with Staphylococcus aureus; 0.007 µg/mL (≈ 0.02 µM) in the experiment on Bacillus subtilis; 0.24 µg/mL (≈ 0.687 µM) with Streptococcus pyogenes (RCMB 010015, 24 h); 0.48 µg/mL (≈ 1.37 µM) in experiment [1]; 1.95 µg/mL (≈ 5.58 µM) in the experiment with Enterococcus faecalis.
For `Cc1nc(-c2cccnc2)sc1C1=NNC(c2ccc(F)cc2F)C1` (stereo not given), the MIC in the experiment on Aspergillus clavatus was found to be 125 µg/mL (≈ 351 µM); in the experiment on Staphylococcus aureus, 125 µg/mL (≈ 351 µM); in the experiment on Bacillus subtilis, 62.5 µg/mL (≈ 175 µM); in the experiment with Aspergillus fumigatus, 125 µg/mL (≈ 351 µM); in experiment [1] it was 125 µg/mL (≈ 351 µM); in the experiment on Talaromyces marneffei, 250 µg/mL (≈ 701 µM). Besides, the minimal inhibitory concentration (MIC) in the experiment with Enterococcus faecalis and in the experiment on Geotrichum candidum was 125 µg/mL (≈ 351 µM) in each case. In addition, the MIC result in the experiment with Klebsiella pneumoniae, with Candida albicans, in the experiment with Proteus vulgaris, with Shigella flexneri, with Streptococcus pyogenes and with Neisseria gonorrhoeae was “inactive” each time. For the same molecule, the MIC entry in the experiment with Pseudomonas aeruginosa was “inactive”.
Consider `Cc1nc(-c2cccnc2)sc1C1=NNC(c2ccccc2)C1` (stereo not given), for which the MIC is 62.5 µg/mL (≈ 195 µM) in the experiment with Aspergillus clavatus; 125 µg/mL (≈ 390 µM) in the experiment with Staphylococcus aureus; 62.5 µg/mL (≈ 195 µM) with Bacillus subtilis; 125 µg/mL (≈ 390 µM) with Aspergillus fumigatus; 62.5 µg/mL (≈ 195 µM) in experiment [1]; 250 µg/mL (≈ 780 µM) with Talaromyces marneffei. Moreover, the MIC with Enterococcus faecalis was found to be 125 µg/mL (≈ 390 µM); with Geotrichum candidum it was 62.5 µg/mL (≈ 195 µM). Also, the MIC entry with Klebsiella pneumoniae, with Candida albicans, with Proteus vulgaris, in the experiment on Shigella flexneri, in the experiment on Streptococcus pyogenes and with Neisseria gonorrhoeae was “inactive” each time. The MIC entry in the experiment on Pseudomonas aeruginosa was “inactive”.
On to GENTAMICIN, for which the MIC in the experiment on Klebsiella pneumoniae amounted to 0.24 µg/mL; in the experiment on Proteus vulgaris it was 1.95 µg/mL; in the experiment with Shigella flexneri it was 0.48 µg/mL; with Neisseria gonorrhoeae, 7.81 µg/mL; in the experiment with Pseudomonas aeruginosa, 31.2 µg/mL.
As to `Cc1nc(-c2cccnc2)sc1C1=NNC(c2ccc(Cl)cc2)C1` (stereo not given), the MIC in the experiment on Aspergillus clavatus amounted to 125 µg/mL (≈ 352 µM); in the experiment on Staphylococcus aureus it was 125 µg/mL (≈ 352 µM); with Bacillus subtilis it was 62.5 µg/mL (≈ 176 µM); in the experiment with Aspergillus fumigatus it was 125 µg/mL (≈ 352 µM); in [1], 62.5 µg/mL (≈ 176 µM); with Talaromyces marneffei, 250 µg/mL (≈ 704 µM). Further, the MIC with Enterococcus faecalis and in the experiment on Geotrichum candidum was 125 µg/mL (≈ 352 µM) each time. Further, the MIC entry in the experiment on Klebsiella pneumoniae, in the experiment with Candida albicans, in the experiment with Proteus vulgaris, in the experiment on Shigella flexneri, with Streptococcus pyogenes and in the experiment with Neisseria gonorrhoeae was “inactive” each time. Besides, the MIC result with Pseudomonas aeruginosa is “inactive”.
On to `Cc1nc(-c2cccnc2)sc1C(=O)/C=C/c1ccccc1`, for which the MIC in the experiment with Aspergillus clavatus is 125 µg/mL (≈ 408 µM); with Klebsiella pneumoniae (RCMB 010093, 24 h) it was 62.5 µg/mL (≈ 204 µM); in the experiment on Candida albicans (RCMB 05035, 48 h), 500 µg/mL (≈ 1630 µM); in the experiment on Proteus vulgaris (RCMB 010085, 24 h), 62.5 µg/mL (≈ 204 µM); in the experiment with Staphylococcus aureus, 62.5 µg/mL (≈ 204 µM); in the experiment with Bacillus subtilis, 31.2 µg/mL (≈ 102 µM). The MIC with Shigella flexneri (RCMB 0100542, 24 h) came out at 125 µg/mL (≈ 408 µM); with Aspergillus fumigatus, 125 µg/mL (≈ 408 µM); in experiment [1], 31.2 µg/mL (≈ 102 µM); in the experiment on Talaromyces marneffei it was 125 µg/mL (≈ 408 µM); with Enterococcus faecalis, 500 µg/mL (≈ 1630 µM); with Geotrichum candidum, 62.5 µg/mL (≈ 204 µM). Also, the MIC entry in the experiment on Streptococcus pyogenes, with Neisseria gonorrhoeae and in the experiment with Pseudomonas aeruginosa was “inactive” each time.
